Runt-SMMHC FRET = Runt domain-CBFb-SMMHC interaction inhibition; Cerulean-Runt/Venus-CBFb-SMMHC FRET ratio 530/480, 1 h; inhibition, % at 20 µM; 220,000 compounds, 0.74% hits;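 active means mean inhibition across duplicate retests at 20 µM reaching about 50%, limit read from the data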;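 further: 0% = DMSO wells and 100% = wells with excess untagged CBFb-SMMHC; inhibitors lower the FRET ratio by blocking Runt binding to CBFb-SMMHC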
Target sequence (Q01196 whole entry, looked up, the tested form may be a part): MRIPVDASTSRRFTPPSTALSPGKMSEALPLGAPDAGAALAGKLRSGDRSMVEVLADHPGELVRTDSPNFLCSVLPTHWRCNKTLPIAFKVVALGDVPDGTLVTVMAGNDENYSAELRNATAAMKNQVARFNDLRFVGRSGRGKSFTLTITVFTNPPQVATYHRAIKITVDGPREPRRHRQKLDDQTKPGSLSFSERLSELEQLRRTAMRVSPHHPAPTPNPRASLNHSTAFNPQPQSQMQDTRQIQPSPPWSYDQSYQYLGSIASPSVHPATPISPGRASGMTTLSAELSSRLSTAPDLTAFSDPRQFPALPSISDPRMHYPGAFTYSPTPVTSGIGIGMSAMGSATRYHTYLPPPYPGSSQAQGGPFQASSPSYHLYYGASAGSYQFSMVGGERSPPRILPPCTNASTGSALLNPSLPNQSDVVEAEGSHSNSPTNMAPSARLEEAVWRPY
Target sequence (Q13951 whole entry, looked up, the tested form may be a part): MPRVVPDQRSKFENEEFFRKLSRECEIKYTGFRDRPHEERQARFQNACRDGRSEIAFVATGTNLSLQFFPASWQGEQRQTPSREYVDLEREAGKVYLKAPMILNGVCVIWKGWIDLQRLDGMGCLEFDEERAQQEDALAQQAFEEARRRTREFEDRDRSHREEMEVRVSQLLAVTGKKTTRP
PERK inh = blocks human PERK kinase; Q9NZJ5; CHO PERK-DD fusion, SEAP luminescence translation reporter; inhibition, % at 5.6 µM; 220,000 compounds, 0.17% hits;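 active means inhibition above the mean inhibition of all tested compounds plus 3 SD, set separately per screening campaign, cut at about 2.9% in these data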;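 further: PERK kinase domain activated by AP20187 dimerizer at 100 nM; 0% = DMSO with dimerizer and 100% = rapamycin at 8.4 µM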
RanGTP-Impb inh = inhibitors of RanGTP-importin-beta interaction, primary screen, biochemical, FRET, CFP-Ran, YFP-importin-beta, homogeneous; 300,000 compounds, 1.1% hits; AID 2216; cell-free CFP-Ran/YFP-importin-beta FRET ratio; inhibition, % (test concentration not listed);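 active means more than half of the replicate wells show a fall in the fluorescence ratio signal beyond about 16%, limit read from the data, passing the limit was not always enough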;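 further: 0% = DMSO wells and 100% = Ran loaded with GDP instead of GTP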
Runt-CBFb FRET = inhibitors of human RUNX1 Runt domain binding to CBFb. Q01196+Q13951. Cerulean-Runt/Venus-CBFb FRET ratio 530/480, 1 h. inhibition, % at 20 µM. 220,000 compounds, 0.46% hits. AID 1496;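 active means inhibition over about 50% at 20 µM in the single-dose screen, limit read from the data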;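 further: 0% = DMSO wells and 100% = excess unlabeled CBFb competitor control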
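Schedule: protein complex preformed 1 h, compound exposure 1 h, room temperature, dark; test system: Cerulean-labeled Runt domain protein; amount: 100 nM per protein; buffer or medium: Tris 50 mM pH 7.5, KCl, K2SO4, 0.01% BSA; read-out: loss of energy transfer signal; detection: FRET fluorescence; controls: 5 µM unlabeled CBFb as full-inhibition high control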
eIF4E-4G inh = eIF4E/eIF4G interaction inhibition in translation initiation; TR-FRET eIF4E-eIF4GI(517-606) binding, 2 h; inhibition, % at 21.7 µM; 220,000 compounds, 0.37% hits;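 active means inhibition above about 30%, limit read from the data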;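 further: 0% = full FRET control wells and 100% = background wells lacking eIF4GI fragment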
Hck-Nef inh = inhibitors of human Hck kinase activated by Nef; P08631; Recombinant Hck-YEEI plus Nef, Z-Lyte FRET kinase assay; inhibition, % at 20 µM; 220,000 compounds, 0.68% hits;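 active means Hck-Nef kinase inhibition above about 50%, limit read from the data; inactive means inhibition below that limit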;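 further: 0% = DMSO with Hck plus Nef and 100% = Hck alone without Nef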
YIC FRET counter = counter-screen for RanGTP-importin-beta inhibitors: YIC FRET probe; shares compounds with RanGTP-Impb inh; Purified YIC probe, intramolecular FRET ratio YFP/CFP; IC50, µM; 1,000 compounds, 40% hits;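 active means fitted half-maximal inhibitory concentration no more than tenfold above the top dose tested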
Starred values were filed as active, the others as inactive; / = no result given. This is a sample that favours compounds with a hit; in the whole collection about 2.2% have one here.

SMILES | Runt-SMMHC FRET | PERK inh | RanGTP-Impb inh | Runt-CBFb FRET | eIF4E-4G inh | Hck-Nef inh | YIC FRET counter
CCCc1nc2ccccc2c(C(=O)OCC(=O)NCc2ccc3c(c2)OCO3)c1CC | 0 | -1 | 0 | -3 | -7 | -2 | /
Cc1cc(C(=O)COC(=O)c2nc3nccc(C)n3n2)c(C)n1CC1CCCO1 (stereo not drawn) | -4 | 1 | 21* | 0 | -4 | 15 | >50
Cc1ccc(C)c(N2CCN(S(=O)(=O)c3ccc4c(c3)NC(=O)CC(=O)N4)CC2)c1 | / | / | 6 | / | / | / | /
COc1ccc(NC(=O)COC(C)=O)cc1Cl | -1 | 2 | 21* | 1 | 7 | 0 | >50
CCOc1ccccc1C(=O)NN1CCOCC1 | / | / | 3 | / | / | / | /
CC1(C)CC(=O)C=C(Nc2ccc(S(N)(=O)=O)cc2)C1 | 1 | 1 | 22* | 0 | 9 | 14 | >50
CCC(C)OC(=O)C[N+](C)(C)CCOC1CC2CCC1(C)C2(C)C (stereo not drawn) | -2 | 0 | 22* | 0 | 1 | 19 | >50
O=C(c1ccco1)N1CCN(c2cc(=O)n(-c3ccc(Cl)cc3)c(=O)[nH]2)CC1 | 2 | 0 | 48* | 0 | 4 | 0 | >50
Cc1cc(C(=O)NCC(=O)OCC(=O)N(C(C)C)C(C)C)ccc1[N+](=O)[O-] | -2 | 0 | 7 | -1 | -2 | 0 | /
CONC(=O)C1CCN(C(=O)OCc2ccccc2)CC1 | 3 | -1 | 0 | 2 | 1 | 0 | /
COC(=O)c1ccc2c(=O)n(CCN3CCOCC3)c(SCC(=O)C(C)(C)C)nc2c1 | -3 | 0 | 19* | 0 | 4 | 0 | >50
COc1ccc(Cn2c(O)c(C=Nc3ccc(OC)cc3)c3ccccc3c2=O)cc1 | -25 | 0 | 29* | -166 | 1 | 2 | >26
COc1ccccc1C(=O)NNC(=O)C(=O)NCc1ccccc1 | 2 | 0 | 2 | 0 | 1 | 15 | /
CCc1ccc(C2C(C#N)=C(N)SC(N)=C2C#N)cc1 | 28 | 1 | 39* | 12 | -1 | 1 | >50
Oc1ccccc1/C=N/Nc1cc(N2CCCC2)nc(N2CCCC2)n1 | -2 | -1 | 29* | -3 | -7 | 1 | >50
O=C(Nc1ccc(-c2nnn(CC(=O)N3CCN(C(=O)c4ccco4)CC3)n2)cc1)c1ccccc1F | -5 | -1 | 1 | -1 | -1 | 20 | /
COc1ccc(NC(=O)c2ccc(COCC(F)(F)C(F)F)cc2)cc1 | 2 | 0 | 7 | 0 | 0 | 2 | /
COc1cc(NC(=O)C2CC2)c(OC)cc1NC(=O)c1ccco1 | / | / | 19* | / | / | / | >50
CCN(CC)S(=O)(=O)c1ccc(NC(=O)c2ccc(Sc3nncn3C)c([N+](=O)[O-])c2)cc1 | 2 | 1 | 23* | -4 | -2 | 0 | >50
COc1ccc(CCNS(=O)(=O)c2ccc3c(c2)NC(=O)CS3)cc1OC | / | / | 2 | / | / | / | /
CC(C)N(C(=O)Cn1c(SCC(=O)NCc2ccc3c(c2)OCO3)nc2ccccc21)C(C)C | -1 | -1 | 5 | -4 | 2 | 10 | /
NC(=S)Cc1nc(-c2ccc(Cl)cc2)cs1 | -10 | 0 | 18* | 1 | -4 | 31 | >50
CCCCNC(=O)c1ccc2nc(-c3ccco3)c(-c3ccco3)nc2c1 | -11 | 1 | 3 | 1 | 8 | 25 | /
Cc1ccc(OCC(=O)c2cc(C)n(CC(F)(F)F)c2C)c([N+](=O)[O-])n1 | 9 | 0 | 20* | 17 | -2 | 22 | >50
CCOC(=O)c1c(N2C(=O)Nc3ccccc3N2O)sc2c1CCCC2 | -1 | 1 | 20* | 0 | 7 | 4 | >50
SMILES | Runt-SMMHC FRET | PERK inh | RanGTP-Impb inh | Runt-CBFb FRET | eIF4E-4G inh | Hck-Nef inh | YIC FRET counter
CCOc1cccc(C2NC(=S)NC(C)=C2C(=O)Nc2ccccc2)c1 (stereo not drawn) | 4 | 1 | -7 | 1 | -2 | 2 | /
Cc1ccc(C)c2nc(N3CCCC3)c(C#N)cc12 | 94* | 0 | 51* | 67* | 1 | 6 | 1.2*
CCn1c(=O)cc(N2CCC3(CC2)OCCO3)[nH]c1=O | 1 | 1 | 24* | 3 | -3 | 3 | >50
Cc1cc(C)c2c(n1)nn1c(NCCCN(C)C)cc(C)nc21 | 64* | 1 | 30* | 22 | 6 | 33 | 27*
COC(=O)c1cc(NC(=O)c2ccc([N+](=O)[O-])cc2)c(=O)oc1C | 2 | 0 | 18* | 10 | -2 | -13 | >50
CCCc1c(C)nc(N2CCN(c3ccccc3F)CC2)[nH]c1=O | / | / | -1 | / | / | / | /
CC(=O)Cc1nsc(NC(=O)c2ccc(-c3cccc(C(F)(F)F)c3)o2)n1 | 0 | 0 | 22* | 3 | 7 | 0 | >50
O=[N+]([O-])c1cccc(NC(=S)N2CCOCC2)c1 | -1 | 2 | 68* | 2 | 1 | -17 | /
O=C(/C=C/c1ccccc1[N+](=O)[O-])N1CCN(c2ccc(F)cc2)CC1 | 2 | -1 | 24* | 0 | 3 | 16 | >50
CCOC(=O)Nc1ccc(Oc2ccccc2)cc1 | -4 | 1 | -3 | 0 | -8 | 2 | /
N#CC1=C(N)SC(N)=C(C#N)C1c1cccc(Oc2ccccc2)c1 | 78* | 0 | 24* | 39 | 2 | 5 | >50
CCN(CC)c1ccc(/C=N/NC(=O)c2c(Cl)cnn2C)c(O)c1 | 83* | 0 | 22* | 74* | -3 | 11 | 4*
COc1ccc(O)c(-c2cc(C(F)(F)C(F)F)nc(-c3ccccc3)n2)c1 | 3 | 1 | -2 | 1 | 0 | 0 | /
CCOC(=O)CNc1nc(C(C)(C)C)nc2c1nnn2Cc1ccccc1Cl | 0 | 0 | 7 | -7 | -3 | 0 | /
Cc1ccc(S(=O)(=O)NCCN(CCNS(=O)(=O)c2ccc(C)cc2)S(C)(=O)=O)cc1 | -3 | -1 | 21* | -4 | 3 | 0 | >50
CSc1nc(SCC(N)=O)c2c3c(sc2n1)CN(C)CC3 | -4 | 1 | 3 | -2 | -5 | 1 | /
CC(=O)c1ccc(Nc2c([N+](=O)[O-])ccc3nonc23)cc1 | / | / | -4 | / | / | / | /
COC(=O)c1ccc([N+](=O)[O-])c(CS(=O)(=O)c2ccc(Cl)cc2)c1 | / | / | -2 | / | / | / | /
Cc1cc(=O)oc2c(C)c(OC(=O)c3ccco3)ccc12 | / | / | 1 | / | / | / | /
Cn1ccc(-c2ccccc2)n1 | -3 | 1 | -13 | 0 | -2 | 11 | /

Bioassay records: PubChem BioAssay, several laboratories
